Here are results for 26 compounds from ChEMBL document CHEMBL4732178, “Dioxotriazine derivatives as a new class of P2X receptor antagonists: Identification of a lead and initial SAR studies” (Bioorg Med Chem Lett, 2021).

Each structure is given as a SMILES string.

Series [1] is described as follows: Clearance in rat at 0.5 mg/kg, iv or 1 mg/kg, po. As to conditions: in vivo. It is filed as ADME, organism-based.
A short description of series [2]: Oral bioavailability in rat or 1 mg/kg. It counts as ADME, organism-based. As to conditions: in vivo.
Series [3] in a line: Microsomal stability in human liver microsomes assessed as parent compound remaining incubated for 30 mins in presence or absence of NADPH generating system. It is filed as ADME, Microsome. As to conditions: read-out: Stabilty. Summed up: (§1)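 Compound incubated 30 min at 37 °C with human or rat liver microsomes (0.5 mg protein/mL), with or without NADPH-generating system; percent parent remaining reported.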

Series [4] in a line: Microsomal stability in rat liver microsomes assessed as parent compound remaining incubated for 30 mins in presence or absence of NADPH generating system. It counts as ADME, Microsome. As to conditions: read-out: Stabilty. Summed up: as §1
Series [5] can be described thus: Half life in rat at 0.5 mg/kg, iv or 1 mg/kg, po. As to conditions: in vivo. It counts as ADME, organism-based.
A short description of series [6]: Clearance in rat at 1 mg/kg, iv or 3 mg/kg, po. It counts as ADME, organism-based. As to conditions: in vivo.
Series [7] in a line: Half life in rat at 1 mg/kg, iv or 3 mg/kg, po. It counts as ADME, organism-based. As to conditions: in vivo.
Series [8] is described as follows: AUC in rat at 3 mg/kg, po. It counts as ADME, organism-based. On the set-up: dose 3 mg/kg. As to conditions: in vivo.
A short description of series [9]: Cmax in rat at 3 mg/kg, po. As to conditions: in vivo. Also on record: route oral, dose 3 mg/kg. It counts as ADME, organism-based.
Series [10] is described as follows: Oral bioavailability in rat at 3 mg/kg. It is filed as ADME, organism-based. As to conditions: in vivo.

Take `CC(C)Oc1ccc(Nc2nc(=O)n(C(C)C)c(=O)n2Cc2ccc(Cl)cc2)cc1`: in series [1], the clearance came to 23.9 mL/min/kg. In series [2], this compound returned a bioavailability of 25.2%.
With `CC(C)Oc1ccc(Nc2nc(=O)n(CCC#N)c(=O)n2Cc2ccc(Cl)cc2)cc1F`, the remaining at 0.5 h in series [3] turned out to be 59%; in series [4], 30%.
Taken in the same sequence, the figures for `CC(=O)n1c(=O)nc(Nc2ccc(OC(C)C)c(F)c2)n(Cc2ccc(Cl)cc2)c1=O` were 0% and 2%.
In the same order, the values of `CC(C)Oc1ccc(Nc2nc(=O)n(CCC(N)=O)c(=O)n2Cc2ccc(Cl)cc2)cc1F` are 94% and 61%.
Consider `CC(C)Oc1ccc(Nc2nc(=O)n(CCCC(=O)O)c(=O)n2Cc2ccc(Cl)cc2)cc1F`, for which the remaining at 0.5 h in series [3] was 106%; in series [4], 103%.
In the same order, the values of `CC(C)Oc1ccc(Nc2nc(=O)n(CC#N)c(=O)n2Cc2ccc(Cl)cc2)cc1F` are 68% and 41%.
Taken in the same sequence, the figures for `CCn1c(=O)nc(Nc2ccc(OC(C)C)c(F)c2)n(Cc2ccc(Cl)cc2)c1=O` were 86% and 42%.
For `CC(C)Oc1ccc(Nc2nc(=O)n(CCO)c(=O)n2Cc2ccc(Cl)cc2)cc1F`, the results for the remaining at 0.5 h in [3] and in [4] were 92% and 60%, respectively.
Take `CC(C)Oc1ccc(Nc2nc(=O)n(CCCCO)c(=O)n2Cc2ccc(Cl)cc2)cc1F`: the remaining at 0.5 h in [3] amounted to 59%; in [4] it was 36%.
For the compound `CC(C)Oc1ccc(Nc2nc(=O)n(CCC(=O)O)c(=O)n2Cc2ccc(Cl)cc2)cc1F`, the remaining at 0.5 h in series [3] was 92%; in series [4], 99%.
Consider `CC(=O)NCCCn1c(=O)nc(Nc2ccc(OC(C)C)c(F)c2)n(Cc2ccc(Cl)cc2)c1=O`, for which the remaining at 0.5 h was found to be 47% in series [3] and 15% in series [4].
As to `CC(C)Oc1ccc(Nc2nc(=O)[nH]c(=O)n2Cc2ccc(Cl)cc2)cc1F`, the figures for the remaining at 0.5 h in series [3] and in series [4] were 78% and 54%, respectively.
In turn, `CC(C)Oc1ccc(/N=c2\[nH]c(=O)n(CC(=O)O)c(=O)n2Cc2ccc(Cl)cc2)cc1Cl` had a clearance in [1] of 1.7 mL/min/kg. Also, the half-life in [5] was 2.1 h. In addition, in series [2], the bioavailability is 71.2%.
In the case of `CC(C)Oc1ccc(Nc2nc(=O)n(CCCO)c(=O)n2Cc2ccc(Cl)cc2)cc1F`, the remaining at 0.5 h was 82% in [3] and 29% in series [4].
Regarding `CC(C)Oc1ccc(Nc2nc(=O)n(CC(=O)O)c(=O)n2Cc2ccc(Cl)cc2)cc1F`, the remaining at 0.5 h in series [3] was found to be 99%; in series [4], 97%.
In the same order, the values of `CC(=O)NCCn1c(=O)nc(Nc2ccc(OC(C)C)c(F)c2)n(Cc2ccc(Cl)cc2)c1=O` are 45% and 1%.
Taken in the same sequence, the figures for `CC(C)Oc1ccc(Nc2nc(=O)n(Cc3ccccc3)c(=O)n2Cc2ccc(Cl)cc2)cc1F` were 21% and 1%.
For `CNC(=O)CCn1c(=O)nc(Nc2ccc(OC(C)C)c(F)c2)n(Cc2ccc(Cl)cc2)c1=O`, the remaining at 0.5 h in [3] was found to be 86%; in series [4] it was 30%.
The compound `CC(C)Oc1ccc(Nc2nc(=O)n(CCC(=O)O)c(=O)n2Cc2ccc(Cl)cc2)cc1Cl` registered a clearance in series [1] of 0.5 mL/min/kg. Moreover, in series [5], the half-life is 6 h. Moreover, in [2], the bioavailability was 43.2%.
As for `CC(C)Oc1ccc(Nc2nc(=O)n(C(C)C)c(=O)n2Cc2ccc(Cl)cc2)cc1F`, the remaining at 0.5 h came to 36% in series [3] and 49% in [4].
As to `CCCn1c(=O)nc(Nc2ccc(OC(C)C)c(F)c2)n(Cc2ccc(Cl)cc2)c1=O`, the remaining at 0.5 h in [3] is 36%; in series [4], 35%.
The compound `CC(C)Oc1ccc(Nc2nc(=O)n(CC(C)(C)C(=O)O)c(=O)n2Cc2ccc(Cl)cc2)cc1F` registered a clearance in series [6] of 3 mL/min/kg. Also, the half-life in series [7] is 9.6 h. The AUC in series [8] is 6990 ng·h/mL. Further, the Cmax in series [9] amounted to 1260 ng/mL. Moreover, in series [10], the bioavailability stood at 47.3%.
With `Cc1ccc(Cn2c(Nc3ccc(OC(C)C)c(Cl)c3)nc(=O)n(CCC(=O)O)c2=O)cc1`, the clearance in series [6] was found to be 2.7 mL/min/kg. This compound also had a half-life in series [7] of 1.6 h. For the same compound, in [8], the AUC stood at 14300 ng·h/mL. The compound further showed a bioavailability in series [10] of 71.8%.
In [1], `CC(C)Oc1ccc(Nc2nc(=O)c(CC(=O)O)cn2Cc2ccc(Cl)cc2)cc1Cl` registered a clearance of 8.3 mL/min/kg. The same compound gave a half-life in series [5] of 1.8 h. This compound displayed a bioavailability in series [2] of 79.9%.
Regarding `CC(C)Oc1ccc(Nc2cc(=O)n(CCC(=O)O)c(=O)n2Cc2ccc(Cl)cc2)cc1Cl`, the clearance in [1] came out at 2.1 mL/min/kg. The half-life in [5] was 2.2 h. In series [2], this compound displayed a bioavailability of 61.5%.
Compound `COc1cc(C(C)C)c(Oc2cnc(NC(CO)CO)nc2N)cc1I` yielded a clearance in [6] of 42 mL/min/kg. Further, the half-life in [7] was 1.1 h. In series [8], this compound returned an AUC of 369 ng·h/mL. Moreover, in [9], the Cmax was determined as 118 ng/mL. For the same compound, the bioavailability in series [10] is 30.3%.

As usually defined, the bioavailability is the share of a dose that reaches the circulation, judged against a reference dose that is usually intravenous. A low value points to poor availability. For orientation: half-life means the time in which the quantity being followed falls by half. High values mean slow decline, low ones rapid decline. The AUC is the area under the concentration-time curve, a measure of exposure. The Cmax is the peak of the concentration-time curve.
